Source: paper PMC5424638 (Biomolecules & Therapeutics, 2016)

Experiments:
[1] = Cytotoxicity assay; type: cell-based, rat; settings: Sprague-Dawley, rat, primary neonatal rat cardiomyocytes
How it was run: (§1)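 Ventricles from 1–3-day-old Sprague-Dawley rats were digested with 0.05% collagenase II/0.05% trypsin at 37°C, pre-plated 1.5 h to remove nonmyocytes, and cultured 3 days in DMEM/10% FBS. Cells were exposed to test compound at 0.01–1000 µM for 72 h (final DMSO ≤0.05%). MTT was added for 4 h at 37°C and absorbance read at 570 nm. TC50 (50% viability loss vs untreated) came from at least three dose-response curves.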

[2] = test system: CVB3 (Nancy strain); assay: Anti-viral activity assay in CVB3-infected cardiomyocytes; type: cell-based, coxsackievirus B3; settings: for IC50: Enterovirus B, CVB3, Cardiomyocyte, 72 h; for TI (TC50/IC50): cardiomyocytes
How it was run: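 Neonatal rat cardiomyocytes grown to confluence (about 1x10^4 cells/well) were infected with CVB3 (Nancy strain, 100 TCID50) for 2 h in six replicates. Cells were washed three times with PBS, then exposed to serial dilutions of test compound for 72 h. XTT plus phenazine methosulfate was added for 2 h, and OD was read at 450 nm (reference 690 nm). Inhibition was (ODtv−ODcv)/(ODcd−ODcv)x100, giving IC50 and TI (TC50/IC50).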

[3] = test system: CVB3-induced myocarditis; assay: CVB3-induced viral myocarditis mouse model, cardiac pathological score; type: in vivo, BALB/c mice; settings: for Pathological score (grade): day 7, n=10; for Myocardial damage compared with the infected control (model) group: 20, 40 and 60 mg/kg, day 7
How it was run: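 Four-week-old male BALB/c mice (n=10/group, pathogen-free) received CVB3 i.p. at 100xTCID50 in 0.1 ml RPMI 1640. From day 2, interferon alpha was given i.p. once daily, and test compound at 20, 40 or 60 mg/kg was given by oral gavage in 0.5% CMC-saline. On day 7, ventricles were formalin-fixed, paraffin-embedded, cut at 4 µm and H&E stained. Inflamed fraction of the section (eyepiece grid, x200) was graded 0–4 (<25%, 25–50%, 50–75%, >75%).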

[4] = ref Yuan et al., 1992; cited from earlier work
[5] = test system: CVB3; assay: Virus titration from heart homogenate of CVB3-infected mice; type: in vivo, BALB/c mice; settings: day 7, n=10
[6] = test system: IL-6 mRNA; assay: IL-6 mRNA expression in CVB3-infected cardiomyocytes; type: cell-based, rat; settings: 10 μM, 12 h
How it was run: (§2)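 Neonatal rat cardiomyocytes were infected with CVB3 and then incubated with 10 µM test compound. Cytokine mRNA expression in the cells was measured by real-time PCR after 12 h. Data are given as mean ± SD.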

[7] = 24 h stability in blood at room temperature; type: in vitro ADME, rat; settings: unpublished data
[8] = test system: neonatal rat cardiomyocytes; assay: Cytotoxicity assay; type: cell-based; settings: for 50% toxic concentration (CC50) fold higher than in the cinnamaldehyde group: cardiomyocytes
How it was run: as §1

[9] = test system: IL-1β mRNA; assay: IL-1β mRNA expression in CVB3-infected cardiomyocytes; type: cell-based, rat; settings: 10 μM, 12 h
How it was run: as §2

[10] = test system: TNF-α mRNA; assay: TNF-α mRNA expression in CVB3-infected cardiomyocytes; type: cell-based, rat; settings: 10 μM, 12 h
How it was run: as §2

[11] = Pharmacokinetics in rats after single oral administration; type: in vivo, rat; settings: single oral dose 20 mg/kg, preliminary, unpublished data
[12] = test system: IL-1β; assay: IL-1β protein expression in CVB3-infected cardiomyocytes; type: cell-based, rat; settings: 10 μM, 24 h
How it was run: (§3)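 CVB3-infected neonatal rat cardiomyocytes were treated with 10 µM test compound for 24 h. Whole-cell lysates (equal protein) were run on 15% SDS-PAGE and transferred to nitrocellulose. Membranes were blocked in 5% skimmed milk for 2 h at room temperature, probed with cytokine and GAPDH antibodies overnight at 4°C, then with HRP secondary for 1 h, and detected by chemiluminescence. Bands were expressed as ratio to GAPDH (n=3, mean ± SD).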

[13] = test system: TNF-α; assay: TNF-α protein expression in CVB3-infected cardiomyocytes; type: cell-based, rat; settings: 10 μM, 24 h
How it was run: as §3

[14] = test system: IL-6; assay: IL-6 protein expression in CVB3-infected cardiomyocytes; type: cell-based, rat; settings: 10 μM, 24 h
How it was run: as §3

[15] = test system: IL-1β; assay: IL-1β level in culture supernatant of CVB3-infected cardiomyocytes; type: cell-based, rat; settings: 10 μM, 72 h; viral control 163.64 ± 19.75
[16] = test system: TNF-α; assay: TNF-α level in culture supernatant of CVB3-infected cardiomyocytes; type: cell-based, rat; settings: 10 μM, 72 h; viral control 80.12 ± 8.40
[17] = test system: IL-6; assay: IL-6 level in culture supernatant of CVB3-infected cardiomyocytes; type: cell-based, rat; settings: 10 μM, 72 h; viral control 337.46 ± 29.22

Structure (SMILES) | Stability in blood [7] | Time at which peak concentration was achieved after oral administration [11] | CC50 at 72 h [1] [µM] | IC50 [2] [µM] | TI (TC50/IC50) [2] | Pathological score (grade) ([3]; 40 mg/kg/day) | Viral titers ([5]; 40 mg/kg/day) [Log TCID50/mg] | IL-6 mRNA expression [6] | 50% toxic concentration (CC50) fold higher than in the cinnamaldehyde group [8] [fold] | IL-1β mRNA expression [9] | Pathological score (grade) ([3]; 20 mg/kg/day, oral gavage) | Pathological score (grade) ([3]; 60 mg/kg/day, oral gavage) | Myocardial damage compared with the infected control (model) group [3] | TNF-α mRNA expression [10] | CVB3-mediated IL-1β expression (Western blot) [12] | Viral titers ([5]; 20 mg/kg/day, oral gavage) [Log TCID50/mg] | CVB3-mediated TNF-α expression (Western blot) [13] | CVB3-mediated IL-6 expression (Western blot) [14] | further results
COc1ccc(/C=C/C=O)cc1 [Compound 3, (E)-3-(4-methoxyphenyl)acrylaldehyde] |  |  | 7.88 ± 0.82 |  |  |  |  |  |  |  |  |  |  |  |  |  |  |  | 
O=CC=Cc1ccccc1 [Cinnamaldehyde, 3-phenyl-2-propenal, reference compound] |  |  | 0.98 ± 0.12 | 24.2 ± 4.77 | 0.04 | 2.40 ± 0.50 | 2.80 ± 0.63 |  |  |  |  |  |  |  |  |  |  |  | Half-life in rat blood [4]: 4 min
Cc1ccc(/C=C/C=O)cc1 [Compound 1, (E)-3-p-tolylacrylaldehyde] |  |  | 3.96 ± 0.29 |  |  |  |  |  |  |  |  |  |  |  |  |  |  |  | 

Second part, led by results:

Stability in blood [7] | Time at which peak concentration was achieved after oral administration [11] | Structure (SMILES) | CC50 at 72 h [1] [µM] | IC50 [2] [µM] | TI (TC50/IC50) [2] | Pathological score (grade) ([3]; 40 mg/kg/day) | Viral titers ([5]; 40 mg/kg/day) [Log TCID50/mg] | IL-6 mRNA expression [6] | 50% toxic concentration (CC50) fold higher than in the cinnamaldehyde group [8] [fold] | IL-1β mRNA expression [9] | Pathological score (grade) ([3]; 20 mg/kg/day, oral gavage) | Pathological score (grade) ([3]; 60 mg/kg/day, oral gavage) | Myocardial damage compared with the infected control (model) group [3] | TNF-α mRNA expression [10] | CVB3-mediated IL-1β expression (Western blot) [12] | Viral titers ([5]; 20 mg/kg/day, oral gavage) [Log TCID50/mg] | CVB3-mediated TNF-α expression (Western blot) [13] | CVB3-mediated IL-6 expression (Western blot) [14] | further results
stable for 24 h | ~3.3 h | Cc1ccc(/C=C(\Br)C=O)cc1 [Compound 4, (Z)-2-bromo-3-p-tolylacrylaldehyde] | 38.6 ± 4.89 | 11.4 ± 2.22 | 3.39 | 2.10 ± 0.60 | 2.90 ± 0.57 | inhibited | 39 | inhibited | 2.80 ± 0.70 | 1.90 ± 0.60 | significantly reduced | inhibited | markedly diminished | 3.10 ± 0.74 | markedly diminished | markedly diminished | 
stable for 24 h | ~2.1 h | O=C/C(Br)=C/c1ccc(Cl)cc1 [Compound 5, (Z)-2-bromo-3-(4-chlorophenyl) acrylaldehyde] | 85.7 ± 7.63 | 2.12 ± 0.37 | 40.42 | 1.75 ± 0.60 |  | inhibited | 87 | inhibited | 1.95 ± 0.40 | 1.30 ± 0.50 | significantly reduced | inhibited | markedly diminished | 2.80 ± 0.42 | markedly diminished | markedly diminished | IL-1β level in culture supernatant [15]: 112.72 ± 13.60 pg/mL; TNF-α level in culture supernatant [16]: 43.60 ± 4.77 pg/mL; IL-6 level in culture supernatant [17]: 232.80 ± 19.62 pg/mL
stable for 24 h | about 1.2 h | O=C/C=C/c1ccc(Cl)cc1 [Compound 2, (E)-3-(4-chlorophenyl) acrylaldehyde] | 6970 | 2110 | 3.31 | 2.85 ± 0.70 | 3.20 ± 0.63 |  | 7114 |  | 2.85 ± 0.70 | 2.75 ± 0.60 | no significant difference |  |  | 3.30 ± 0.48 |  |  | CC50 ([8]; neonatal rat cardiomyocytes, 0.01–1000 μM, 72 h, MTT, called TC50 in methods): no obvious cytotoxicity; Viral titers ([5]; 60 mg/kg/day, oral gavage): 3.10 ± 0.57 Log TCID50/mg
